# Assay outcomes from PubChem BioAssay.
# In the library only some 6.4% were active in any assay of this set; here they are far more common.
# EBV gp42 inh – inhibitors of Epstein-Barr virus glycoprotein 42; 0.42% of 220,000 active; Fluorescence polarization binding assay, mP read-out; inhibition, % (tested at 21.74 µM); AID 1085; Q1HVG2; in the data active means inhibition above about 50%
# Target sequence (Q1HVG2 whole entry, looked up): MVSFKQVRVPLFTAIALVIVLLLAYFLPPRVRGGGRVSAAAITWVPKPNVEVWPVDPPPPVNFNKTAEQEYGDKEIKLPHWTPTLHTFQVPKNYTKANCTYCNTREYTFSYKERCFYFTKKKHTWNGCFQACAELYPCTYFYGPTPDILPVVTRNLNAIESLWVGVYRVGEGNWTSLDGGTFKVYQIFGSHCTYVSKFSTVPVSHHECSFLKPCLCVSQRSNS
# WT yeast gro inh – growth inhibition of WT yeast, mitochondrial fusion screen | mitochondrial fusion phenotypic screen, WT strain | inhibition, % at 10 µM | 2.1% of 190,000 active; in the data active means inhibition above about 58%; tested in S. cerevisiae
# MPTP block – blocks calcium-induced mitochondrial swelling; isolated mouse mitochondria, Ca2+ swelling absorbance, 30 min; AID 602449; inhibition, % at 10 µM; 1.4% of 360,000 active;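 active means inhibition of 50% or more, scaled per plate between neutral and stimulator controls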;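 further: 0% = DMSO wells given calcium and 100% = 1 mM EGTA wells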
# CHOP inh – blocks CHOP induction under ER stress | CHO-K1 CHOP-promoter luciferase, tunicamycin-induced, 15-18 h | inhibition, % at 10 µM | 3.8% of 220,000 active;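 active means compounds that reduced the stress-induced luciferase reporter signal by more than about 70% of percent inhibition, limit read from the data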;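 further: 0% = tunicamycin plus vehicle and 100% = wells without tunicamycin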
# TbMetRS inhib – blocks T. brucei methionyl-tRNA synthetase activity | purified T. brucei MetRS, ATP depletion, Kinase-Glo luminescence | inhibition, % at 11.9 µM | 0.4% of 360,000 active;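 active means inhibition above a per-plate cutoff of the control wells' mean inhibition plus 3 SD, cut at about 5.5% in these data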;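 further: 0% = DMSO wells median and 100% = median of wells with control inhibitor compound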
#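 Measured by: Kinase-Glo luciferase luminescence reporting remaining unconsumed ATP. Material: purified T. brucei MetRS enzyme. Doses: 11.9 µM compound single dose, 0.9% DMSO. Medium: HEPES buffer containing pyrophosphatase, BSA, spermine, DTT. Times: 15 min preincubation, 2 h reaction, all 25 °C. Reagent: methionine, ATP and bulk E. coli tRNA.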
# NR3A LBD binder – NR3A (human) ligand-binding domain modulation. NR3A LBD differential scanning fluorimetry, Tm shift; 0% = protein alone, 100% = glycine-bound protein. 2.5% of 340,000 active. Tm shift relative to glycine control, % at 25 µM;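 active means melting temperature shift of at least 10% of the positive control shift, at one fixed dose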
# MPTP counter – Rhodamine 123 counter-screen of mitochondrial pore hits; inhibition, % at 10 µM; AID 624504; shares compounds with MPTP block; 78% of 5,000 active; isolated mitochondria, membrane potential, Rhodamine 123 fluorescence; in the data active means inhibition above about 22%;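 further: 0% = DMSO vehicle and 100% = positive control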
# MPTP abs DR – dose response confirmation of mitochondrial permeability transition pore inhibitors. shares compounds with MPTP block. isolated mitochondria swelling, absorbance. IC50, µM. 58% of 780 active; in the data active means IC50 below about 20 µM
# MPTP cs DR – active in counter-screen for permeability transition pore inhibitors; shares compounds with MPTP block; isolated mitochondria counterscreen, fluorescence read-out; IC50, µM; 49% of 780 active; AID 651564; in the data active means IC50 below about 80 µM
# Starred values were filed as active, the others as inactive; i = inactive; x = not tested or not shown; ! = repeats disagree.
SMILES,EBV gp42 inh,WT yeast gro inh,MPTP block,CHOP inh,TbMetRS inhib,NR3A LBD binder,MPTP counter,others
CCOC(=O)/C(=C\Nc1ccccc1C(F)(F)F)Sc1ncc(C(F)(F)F)cc1Cl,-6,10,95*,10,-1,0,1,MPTP abs DR=i;MPTP cs DR=>80
Cc1cc2nc3ccc(=[N+](C)C)cc-3sc2cc1N,-8,x,63*,36,-1,0,37*,
Cc1cc(OCC(=O)Nc2ccncc2)ccc1Cl,x,x,98*,x,-1,0,88*,
Cc1nc2ccc(NC(=O)c3cc(S(=O)(=O)N(C)c4ccccc4)ccc3Cl)cc2s1,-76,6,107*,57,-1,-1,84*,
CC(C)(C)c1ccc(-c2nnc(SCCC#N)n2C2CCCC2)cc1,-12,66*,69*,72*,0,2,15,MPTP abs DR=i;MPTP cs DR=23*
CC(C)CNC(=O)COC(=O)c1c2c(nc3ccccc13)/C(=C/c1cccs1)CC2,8,6,1,34,0,-5,x,
CCOC(=O)C1(Cc2ccccc2)CCN(Cc2ccc(C3CCCCO3)s2)CC1 (stereo not given),-3,x,4,41,0,1,x,
Cc1ccc(CCNC(=O)C2CCN(C(=O)c3sccc3-n3cccc3)CC2)cc1,0,-11,-1,31,-1,-2,x,
COc1cc(NC(=O)CSc2ncnc3c2cnn3Cc2ccccc2)cc(OC)c1,-13,10,54*,-35,-1,-3,28*,
COc1ccc(C(=O)NC2CC2)cc1OC1CCN(Cc2cnn(C)c2C)CC1,x,x,0,x,0,3,x,
Cc1cc(Cl)ccc1Oc1ncc(-c2ccc(Cl)cc2)cn1,-2,32,2,33,-1,0,x,
CN(C)CCCNS(=O)(=O)c1ccc(N2CCN(Cc3ccc4c(c3)OCO4)CC2)c([N+](=O)[O-])c1,x,x,87*,x,0,0,93*,
O=C(NCCN1CCN(Cc2ccccc2)CC1)Nc1cc(Cl)cc(Cl)c1,-14,x,85*,6,3,-1,96*,
COc1ccc(NC(=O)CN2CCN(c3ccc(F)cc3)CC2)cc1Cl,-14,8,2,9,-1,-9,x,
O=C(NC(NNc1ccc([N+](=O)[O-])cc1)(C(F)(F)F)C(F)(F)F)c1ccc(F)cc1,6,51,100*,34,0,-7,88*,
O=C(Nc1ccc(Cl)c(Cl)c1)Nc1nccs1,-4,x,87*,79*,2,37*,68*,
O=C(Nc1cccnc1)c1ccc(Oc2ccccc2)cc1,-4,41,1,4,0,1,x,
Nc1c(C=C2C=CC(=O)C=C2)c(=O)nc2snc(SCc3ccccc3)n12,-7,x,66*,6,-1,18*,59*,
O=C(Nc1ccccc1)Nc1csc2ccccc12,-10,x,84*,-12,3,31*,85*,
O=[N+]([O-])c1cc(-c2ccccc2)cc([N+](=O)[O-])c1O,x,x,78*,x,0,-7,89*,
CC(/C=N/NC(=O)CSc1nc(C)cc(C)n1)=C\c1ccccc1,-12,-3,50*,37,0,0,53*,
CCOC(=O)c1sc(=S)n(C)c1NC(=O)c1cccc(Br)c1,-9,x,51*,16,0,-1,76*,
NC(=O)CSc1ncc(-c2ccc([N+](=O)[O-])cc2)[nH]1,5,-10,-1,23,0,0,x,
O=C(CCN1C(=O)/C(=C/c2ccccc2)SC1=S)NNC(=O)c1cccnc1,5,-9,88*,47,0,4,74*,
O=S(=O)(c1ccc(Br)s1)N1CCN(c2ccnc3cc(Cl)ccc23)CC1,-14,x,65*,32,0,1,36*,
SMILES,EBV gp42 inh,WT yeast gro inh,MPTP block,CHOP inh,TbMetRS inhib,NR3A LBD binder,MPTP counter,others
O=C(NCC1CCCO1)c1cc([N+](=O)[O-])ccc1N1CCC(Cc2ccccc2)CC1 (stereo not given),x,x,0,x,0,4,x,
CCCCC[C@@H]1C=C(C(=O)O)[C@H](c2cccc(C)c2)N1S(=O)(=O)c1ccc(C)cc1,x,x,2,x,0,-1,x,
Cc1nc2ccccc2c(=O)n1-c1ccc(F)c(NS(=O)(=O)c2ccccc2F)c1,x,x,-2,x,0,1,x,
COc1ccc(C(=O)NC[C@H]2O[C@@H](n3cnc4c(N)ncnc43)[C@H](O)[C@@H]2O)cc1OC,x,x,0,x,-1,x,x,
COC(=O)c1sccc1N/N=C/c1cccc(Oc2ccccc2)c1,0,13,64*,14,-1,-4,-8,MPTP abs DR=i;MPTP cs DR=>80
CCOC(=O)c1nc(NNC(=O)c2ccc([N+](=O)[O-])cc2)sc1C,x,x,78*,x,0,-7,67*,
COc1ccc([N+](=O)[O-])cc1NC(=O)C(C)OC(=O)/C=C/c1ccco1 (stereo not given),-10,-17,0,30,-1,1,x,
O=C(Nc1cccc(F)c1)c1cc(S(=O)(=O)NCCC2=CCCCC2)ccc1F,3,60*,63*,61,0,22*,78*,
Cc1ccc(Nc2ccc([N+](=O)[O-])cn2)cc1Cl,x,x,75*,x,0,14*,69*,
O=C(NC(NC(=S)Nc1ccccc1)C(Cl)(Cl)Cl)c1cccc(Cl)c1 (stereo not given),-29,-11,96*,86*,-1,24*,77*,
O=C(CSCc1ccc(F)cc1)Nc1ccccc1,-7,20,-1,14,-1,0,x,
COc1ccccc1OCCCCOc1ccccc1C(C)=O,2,-9,61*,50,-1,-8,61*,
c1ccc(CNc2nnnn2-c2ccccc2)cc1,-3,-8,2,24,0,0,x,
CC(C)(C)c1ccc(-c2cn(-c3ccc(Br)cc3)c3[n+]2CCCS3)cc1,-11,5,53*,49,0,-2,99*,
COc1ccc(OCCSc2ncccn2)cc1,2,-4,0,-2,-1,-1,x,
